Measured values gathered from unrelated publications.
Each line is one published result; the experiments were not run side by side.
CHRM1: Muscarinic acetylcholine receptor M1 (CHRM1, Homo sapiens, UniProt P11229)
HDAC11: Histone deacetylase 11 (HDAC11, Homo sapiens, UniProt Q96DB2)
CYP1A2: Cytochrome P450 1A2 (CYP1A2, Homo sapiens, UniProt P05177)
ALDH2: Aldehyde dehydrogenase, mitochondrial (ALDH2, Homo sapiens, UniProt P05091)
CYP3A4: Cytochrome P450 3A4 (CYP3A4, Homo sapiens, UniProt P08684)

With `CCc1oc2ccccc2c1C(=O)c1cc(Br)c(O)c(Br)c1` the IC50 was 1.54 µM (Solute carrier organic anion transporter family member 1B1 (SLCO1B1, Homo sapiens, UniProt Q9Y6L6); transporter uptake, inhibitor, radiometric; oocytes).
The IC50 of `O=C(CCNC(=O)CNC(=O)CC(c1ccccc1)(c1ccccc1)c1ccccc1)NC[C@@H]1CCCN(Cc2cccnc2F)C1` is reported as over 30 µM (CHRM1; ligand displacement, radioligand; cell membranes).
With `CCc1cnn2c(NCc3ccc[n+]([O-])c3)cc(N3CCCC[C@H]3CCO)nc12` the IC50 was 0.062 µM (Tyrosine-protein kinase JAK1 (JAK1, Homo sapiens, UniProt P23458); enzyme activity, inhibitor, ELISA).
The IC50 of `COc1ccc(N(Cc2csc(-c3ccc(Br)cc3)n2)C(=O)CCCCCC(=O)NO)cc1` is reported as over 10 µM (HDAC11; enzyme activity, inhibitor).
With `CN(C)C(=O)c1cc2cnc(Nc3ccc(-c4ccc5c(=O)cc(N6CCOCC6)oc5c4)cc3)nc2n1C1CCCC1` the IC50 was over 100 µM (CYP1A2; enzyme activity, inhibitor, fluorescence; pH 8).
With `O=C1Nc2ccccc2C12CC2c1cc(Cl)c(O)c(Cl)c1` (centres unmarked) the IC50 was over 50 µM (ALDH2; enzyme activity, inhibitor, fluorescence).
With `CC(C)C[C@H](NC(=O)[C@@H](NC(=O)N[C@@H](Cc1ccccc1)C(=O)O)[C@@H]1CCN=C(N)N1)C(=O)N[C@H](C=O)Cc1ccccc1` the IC50 was 0.00777 µM (Chymase (CMA1, Homo sapiens, UniProt P23946); enzyme activity, inhibitor).
`Cc1ccc(OCC(=O)N[C@@H](Cc2c[nH]c3ccccc23)C(=O)OC(C)C)cc1` gave an IC50 of over 50 µM (CYP1A2; enzyme activity, inhibitor; human, liver microsomes; 30 min).
With `O=C(CCNC(=O)CNC(=O)CC(c1ccccc1)(c1ccccc1)c1ccccc1)NCC1CCN(Cc2ccc(F)cc2)CC1` the IC50 was 5.9 µM (CHRM1; ligand displacement, radioligand; cell membranes).
For `CNC(=O)[C@H](Cc1c[nH]c2ccccc12)NC(=O)[C@@H](CC(=O)NO)CC(C)C`, the IC50 was 0.000129 µM (Collagenase 3 (MMP13, Homo sapiens, UniProt P45452); enzyme activity, inhibitor).
For `OCc1ccc(-c2nn(Cc3ccccc3)c3ccccc23)o1`, the IC50 was 0.9 µM (CYP1A2; enzyme activity, inhibitor; human, liver microsomes).
With `O=C(O)c1cc(-c2ccc(-n3ccnn3)cc2)c2ccc(-c3ccc(C(F)(F)F)cc3)cc2c1` the IC50 was 7.07 µM (CYP3A4; enzyme activity, inhibitor).
For `COc1nc2ccc(Br)cc2cc1[C@@H](c1ccccc1)[C@@](O)(CCN(C)C)c1cccc2ccccc12`, the IC50 was under 10 µM (ALDH2; enzyme activity, inhibitor, fluorescence).
`CCCN(CCC)S(=O)(=O)c1ccc(C(=O)O)cc1` has an IC50 of 600 µM (Taste receptor type 2 member 14 (TAS2R14, Homo sapiens, UniProt Q9NYV8); inositol phosphate, antagonist, TR-FRET).
`O=C1Nc2ccccc2/C1=C\c1cc(F)c(O)c(F)c1` has an IC50 of 0.9 µM (ALDH2; enzyme activity, inhibitor, fluorescence).
`COc1ccc(N(Cc2csc(-c3ccc(C)cc3)n2)C(=O)CCCCCC(=O)NO)cc1` has an IC50 of over 10 µM (HDAC11; enzyme activity, inhibitor).
The IC50 of `C=CCn1c(=O)c2cnc(Nc3ccc(N4CCN(C)CC4)cc3)nc2n1-c1ccc2c(n1)[C@@](O)(CC)CC2` is reported as 7 µM (CYP3A4; enzyme activity, inhibitor).
